Source: PubChem (several laboratories)
Sampled rows, rich in hits. Any-hit rate of the full collection: about 2.6%.
PolyA inhibitor: inhibitors of polyadenylation in S. cerevisiae; 300,000 compounds, 0.02% hits; activity score, % at 12 µM; S. cerevisiae SKY197-pL101 polyadenylation reporter, beta-gal luminescence; efflux-impaired pdr1/pdr3 knockout yeast; score 100 = 6 SD above DMSO;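 active = lowest replicate activity score at least 50, where 100 means six control SD above control mean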;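 also: yeast exposed to compound for 9 h at 30 °C; higher score means more reporter readthrough which indicates perturbed polyadenylation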
CHT allo act: allosteric activators of human choline transporter CHT; 310,000 compounds, 0.49% hits; AID 488977; B-score at 10 µM; CHT-expressing cells, membrane potential dye, choline EC20; stronger effect = higher value; LV-AA mutant CHT in HEK293 cells;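 active = initial fluorescence not abnormally high and integrated response B-score, plate-corrected, over 3 SD above library mean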
Target sequence (Q9GZV3 whole entry, looked up): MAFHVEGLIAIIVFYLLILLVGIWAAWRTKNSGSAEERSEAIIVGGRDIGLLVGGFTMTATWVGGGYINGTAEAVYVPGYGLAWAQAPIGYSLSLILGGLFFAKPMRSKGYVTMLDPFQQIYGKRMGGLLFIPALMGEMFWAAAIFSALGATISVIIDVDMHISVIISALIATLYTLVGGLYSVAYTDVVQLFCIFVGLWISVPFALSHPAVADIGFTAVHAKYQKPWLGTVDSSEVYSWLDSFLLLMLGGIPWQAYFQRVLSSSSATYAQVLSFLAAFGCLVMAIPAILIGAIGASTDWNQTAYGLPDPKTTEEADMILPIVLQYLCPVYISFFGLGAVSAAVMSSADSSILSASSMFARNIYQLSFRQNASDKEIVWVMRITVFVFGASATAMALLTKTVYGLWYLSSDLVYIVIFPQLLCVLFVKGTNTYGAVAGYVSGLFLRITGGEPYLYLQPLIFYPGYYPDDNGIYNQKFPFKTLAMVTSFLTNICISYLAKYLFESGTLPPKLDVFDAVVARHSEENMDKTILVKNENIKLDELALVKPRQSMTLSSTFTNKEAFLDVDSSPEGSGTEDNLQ
T cruzi inh: T. cruzi replication inhibition | T. cruzi beta-gal in NIH3T3, luminescence, 90 h | inhibition, % (test concentration not listed) | 300,000 compounds, 1.4% hits | AID 1885;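 active = mean inhibition across valid replicates above about 55%, limit read from the data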;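 also: signal also drops with host cell toxicity which is not excluded here; higher percent means less beta-gal luminescence so fewer parasites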
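Read-out: Parasite load inhibition, % | Test system: Mouse NIH/3T3 fibroblasts infected with β-gal-expressing T. cruzi Tulahuen C4 | Amount: 5,000 cells/well | Medium: DMEM, 2% fetal bovine serum | Signal: GalScreen β-gal luminescence, detergent lysis, 60 min | Timing: 3 h attach, ≥90 h co-culture | Also added: Tulahuen C4 trypomastigotes, 5000/well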
CHT block: human CHT choline transport inhibition; Q9GZV3; CHT-expressing cells, membrane potential dye, choline response; stronger effect = lower value; B-score at 10 µM; 310,000 compounds, 0.86% hits;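 active = B-score over 3 SD under the library average, and starting fluorescence ratio not unusually high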;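 also: choline stimulus applied at its EC90 after an EC20 pre-addition; B-score computed on integrated fluorescence ratio after choline addition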
Of the large screens only hits and unclear results are named; the others gave an inactive call.

CC(=O)N(CCCc1ccc(C(C)(C)C)cc1)CCCN(C)C	T cruzi inh 73
CCOc1ccc(OCC)c(NC(=O)CN2CCN(c3ccc(C)cc3C)CC2)c1	T cruzi inh 65
N#C/C(=C\c1c(N2CCCCCC2)nc2ccccn2c1=O)C(=O)NC1CCS(=O)(=O)C1 (stereo not given)	none
CN1CCN(C(CNC(=O)c2ccc(Br)o2)c2ccc(F)cc2)CC1 (stereo not given)	T cruzi inh 62
Cc1ccsc1C(=O)NC1CCCN(Cc2ccc(Cl)cc2)C1 (stereo not given)	none
Clc1ccccc1N1CCN(Cc2c[nH]c3ccccc23)CC1	T cruzi inh 74
CCn1c(-c2ccc(N(C)C)cc2)nc2ccccc21	T cruzi inh 58
OCCC1CN(Cc2ccc3cc(Cl)ccc3n2)CCN1Cc1ccsc1 (stereo not given)	none
COc1ccc2c(c1)C(C)=CC(C)(C)N2S(=O)(=O)c1ccc(Br)cc1	T cruzi inh 67
Cc1ccccc1NC(=O)c1ccc(NC(=O)C2CCCO2)cc1 (stereo not given)	none
CCOC(=O)COn1c(-n2nc(C)cc2C)nc2ccccc2c1=O	none
COc1ccc(/C(C)=N/NC(=O)c2cccc(S(=O)(=O)N3CCCC3)c2)c(O)c1	T cruzi inh 61
COc1ccc(NS(=O)(=O)c2ccc3oc(=O)c4[nH]c(=O)c(=O)n(C)c4c3c2)cc1	none
COc1cc(C2SCC(=O)N2CCCN(C)C)cc(OC)c1OC (stereo not given)	T cruzi inh 61
O=C1c2cccc3cccc(c23)C(=O)N1CC1CCN(CC(O)COc2ccc3ccccc3c2)CC1 (stereo not given)	T cruzi inh 66
CC(NC(=O)c1cc2cc(F)ccc2[nH]1)c1ccccc1 (stereo not given)	none
O=[N+]([O-])c1ccc(OCCN2CCNCC2)cc1	T cruzi inh 58
O=C(N/N=C\c1cn[nH]c1-c1ccccc1)c1ccc([N+](=O)[O-])cc1	none
COc1ccc2c(c1)c1ncn(CCN3CCCCC3)c(=O)c1n2C	none
CC(=O)N=c1sc2c3ccccc3ccc2n1C	T cruzi inh 66
COc1ccccc1CNC(=O)C(C)n1nc(C)n2c(cc3occc32)c1=O (stereo not given)	none
CCCC(=O)Nc1cc(C)cn(Cc2c(F)cccc2Cl)c1=O	none
COc1cccc(OC)c1C(=O)Nc1ccc(S(=O)(=O)Nc2cc(C)nc(C)n2)cc1	CHT block -5.3
Cc1ccc(-c2csc(=Nc3cccnc3)n2CCCn2ccnc2)cc1C	T cruzi inh 64
COc1cc(/C=C2\SC(=S)N(NC(=O)c3ccc(O)c(OC)c3)C2=O)ccc1O	none
CCN(CC)CCCN(C(=O)c1ccc(Br)cc1)c1nc(-c2ccc(OC)cc2)cs1	PolyA inhibitor inconclusive
Cc1ccc(NC(=O)C2=C(c3ccccc3)S(=O)(=O)CCS2(=O)=O)cc1	T cruzi inh 58
CC(CCc1ccccc1)N1CCN(Cc2ccccc2)CC1 (stereo not given)	T cruzi inh 58
O=C(CSc1nnc(CNC(=O)c2c(F)cccc2F)o1)NCc1ccc(F)cc1	none
CCOC(=O)CNC(=O)C1(/C=C/c2ccccc2)CC(=O)N1c1ccc(C)cc1 (stereo not given)	none
COc1ccc(/C=C/C(=O)OCC(=O)Nc2ccc(N3CCOCC3)cc2)cc1	none
C/C(=N/Nc1ccnc2cc(Cl)ccc12)c1ccc(N)cc1	T cruzi inh 60
CCCN1CCC(=O)N([C@H](COc2ccccc2)Cc2ccccc2)CC1	none
CN(C)CCN(C(=O)c1cc(Cl)sc1Cl)c1nc2ccc(F)cc2s1	T cruzi inh 56
Cc1ccc2cccc(NS(=O)(=O)c3ccccc3)c2n1	none
Cc1ccc(C(CNC(=O)c2ccc(Br)o2)N2CCN(C)CC2)cc1 (stereo not given)	none
O=C(Nc1nnc(C2CC2)o1)c1ccc(S(=O)(=O)N2CCCc3ccccc32)cc1	T cruzi inh 59
CCOC(=O)C1CCN(c2cc3c(cc2NC(=O)c2cc(OC)ccc2Br)n(C)c(=O)n3C)CC1	none
CCOC(=O)c1nc(N2CCN(C(=O)OCC)CC2)c2c3c(sc2n1)CCCC3	CHT block -5.9
COC(=O)[C@@H]1Cc2c([nH]c3ccccc23)C(C)(C)N1C(=O)CCl	T cruzi inh 63
CC1CN(S(=O)(=O)c2ccc(C(=O)Nc3nnc(-c4ccccn4)o3)cc2)CC(C)O1 (stereo not given)	none
CCCC(=O)NC(c1ccc(Cl)cc1)c1ccc2cccnc2c1O (stereo not given)	T cruzi inh 65
O=C(CNC(=S)N(Cc1ccccc1)Cc1ccccc1F)NCCc1ccc(Cl)cc1	T cruzi inh 85
